Test results published in ChEMBL document CHEMBL4400513, “Aurone derivatives as promising antibacterial agents against resistant Gram-positive pathogens” (Eur J Med Chem, 2019).
Values after ≈ are worked out from the molar mass of the structure shown. Active and inactive are the calls of the source. The calls are words filed in the database; no cut-off is given here.

What was measured:
Blautia producta = assay: Bactericidal activity against Clostridium coccoides in anaerobic condition; format: functional, organism-based
In short: (§1)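 From the MIC plates, 10 µL from each well without growth was streaked onto agar suited to the organism and incubated under that organism's growth conditions. Colonies were then counted; MBC = lowest concentration allowing ≤1 colony, i.e. killing 99.9% of bacteria.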

Acinetobacter baumannii = assay: Bactericidal activity against Acinetobacter baumannii in aerobic condition; format: functional, organism-based; in short: as §1
Cutibacterium acnes [1] = assay: Bactericidal activity against Propionibacterium acnes in aerobic condition; format: functional, organism-based; in short: as §1
Penicillium verrucosum = assay: Antifungal activity against Penicillium verrucosum after 2 to 5 days by two-fold serial dilutions method; format: functional
In short: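 Broth two-fold serial dilution MIC, 0 to 500 µM (1:2 steps), from 200 mM DMSO stocks; 0.2% DMSO final as vehicle control. Inoculum about 10^5 cells/mL. Strains maintained on potato dextrose agar and in RPMI medium. Plates held at room temperature for 2 to 5 days, OD600 read; MIC = lowest concentration preventing visible growth; independent triplicate.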

[2] = system: Streptococcus thermophilus; assay: Bactericidal activity against Streptococcus thermophilus in anaerobic condition; format: functional, organism-based
In short: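 S. thermophilus grown in BHI and brought to log phase (OD600 ~0.6). It is diluted to ~10^5 bacteria/mL and exposed to two-fold serial dilutions (0–500 µM, 0.2% DMSO final) at 37 °C in an anaerobic cabinet for 18–24 h. MIC read by OD600 as the lowest concentration with no visible growth. The MBC is the concentration where ≤1 colony grew after streaking 10 µL of no-growth wells on agar. Triplicate.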

IMR-90 = assay: Cytotoxicity against human IMR90 cells assessed as reduction in cell viability after 48 hrs by Resazurin dye-based assay; conditions: for IC50: Homo sapiens, IMR-90, 48 h; for Activity: human, imr-90, 48 h
In short: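 Normal human lung epithelial (BEAS-2B) and lung fibroblast (IMR-90) cells were grown in DMEM with 10% FCS. Cells were seeded at ~10^4/well, grown to confluence (48–72 h), then exposed to increasing concentrations for 48 h at 37 °C, 5% CO2, with 0.2% DMSO as control. Resazurin was added for 4 h and fluorescence read at 530/590 nm. Viability was normalized to DMSO wells and IC50 calculated.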

Stachybotrys chartarum = assay: Fungicidal activity against Stachybotrys chartarum; format: functional, organism-based
In short: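 Filamentous fungi grown on potato dextrose agar and tested in RPMI medium with two-fold serial dilutions (0–500 µM, 0.2% DMSO final). Plates held at room temperature for 2 to 5 days, then OD600 read; MIC taken as the lowest concentration with no visible growth. The fungicidal endpoint is ≤1 colony after streaking 10 µL of no-growth wells on agar. n = 3.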

Klebsiella pneumoniae [3] = assay: Bactericidal activity against Klebsiella pneumoniae in aerobic condition; format: functional, organism-based; in short: as §1
Bacillus subtilis = assay: Bactericidal activity against Nisin-resistant Bacillus subtilis in aerobic condition; format: functional, organism-based
Klebsiella pneumoniae [4] = assay: Antimicrobial activity against Klebsiella pneumoniae after 18 to 24 hrs in aerobic condition by two-fold serial dilutions method; format: functional
In short: (§2)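 Colonies grown overnight (~16 h) in Mueller-Hinton broth at 37 °C, 200 rpm, diluted 1/100 and grown to log phase (OD600 ~0.6), then diluted to ~10^5 bacteria/mL. Exposed to 0 to 500 µM in 1:2 series (0.2% DMSO final control), aerobic, 37 °C, 18–24 h. OD600 read; MIC = lowest concentration without visible growth; n = 3.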

Pseudomonas aeruginosa [5] = assay: Antimicrobial activity against Pseudomonas aeruginosa after 18 to 24 hrs in aerobic condition by two-fold serial dilutions method; format: functional; in short: as §2
Escherichia coli [6] = assay: Bactericidal activity against Escherichia coli MRS in aerobic condition; format: functional, organism-based; in short: as §1
Clostridioides difficile = assay: Bactericidal activity against Clostridium difficile in anaerobic condition; format: functional, organism-based; in short: as §1
Fusarium graminearum = assay: Fungicidal activity against Fusarium graminearum; format: functional, organism-based
Aspergillus niger = assay: Fungicidal activity against Aspergillus niger after 48 hrs; format: functional, organism-based
In short: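 A. niger in RPMI medium, two-fold serial dilutions 0–500 µM (0.2% DMSO final). Incubation at 35 °C for 48 h; OD600 read, MIC as the lowest concentration with no visible growth. Killing concentration determined by streaking 10 µL from no-growth wells on agar, where ≤1 colony grew. Triplicate.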

Salmonella enterica = assay: Bactericidal activity against Salmonella enterica in aerobic condition; format: functional, organism-based
In short: (§3)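 MH broth; log-phase bacteria (OD600 ~0.6) diluted to ~10^5 bacteria/mL and exposed to two-fold serial dilutions (0–500 µM; 0.2% DMSO final as vehicle control) at 37 °C, aerobic, 18–24 h. MIC is the lowest concentration preventing visible growth (OD600). MBC is found by streaking 10 µL from no-growth wells onto agar; the MBC is the concentration where ≤1 colony grew. n = 3.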

Vibrio alginolyticus = assay: Antimicrobial activity against Vibrio alginolyticus after 18 to 24 hrs in aerobic condition by two-fold serial dilutions method; format: functional; in short: as §2
Pseudomonas aeruginosa [7] = assay: Bactericidal activity against Pseudomonas aeruginosa in aerobic condition; format: functional, organism-based; in short: as §3
Escherichia coli [8] = assay: Bactericidal activity against Escherichia coli […] K88 in aerobic condition; format: functional, organism-based
Cutibacterium acnes [9] = assay: Antimicrobial activity against Propionibacterium acnes after 18 to 24 hrs in aerobic condition by two-fold serial dilutions method; format: functional
[10] = Therapeutic index, ratio of IC50 for human IMR90 cells to MIC for Clostridium perfringens; format: toxicity; conditions: read-out: TI
In short: (§4)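 IC50 measured on confluent normal human BEAS-2B or IMR-90 cells (DMEM, 10% FCS) after 48 h exposure with DMSO 0.2% as control. Resazurin read after 4 h (ex 530/em 590 nm), normalised to DMSO-treated cells. Index obtained by comparing this IC50 with the bacterial MIC.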

[11] = Therapeutic index, ratio of IC50 for human BEAS2B cells to MIC for methicillin-resistant Staphylococcus aureus; format: toxicity; conditions: read-out: TI; in short: as §4

For COc1cc(/C=C2\Oc3cc(O)cc(O)c3C2=O)ccc1OCc1ccccc1, the Activity (Blautia producta) was “Active”, the Activity (Acinetobacter baumannii) was “Active” and the Activity (Cutibacterium acnes [1]) was “Active”. For the same compound, the MIC (Penicillium verrucosum) was over 500 µM, the Activity [2] was “Active” and the IC50 (IMR-90) was 340 µM. The Activity (IMR-90) was “Dose-dependent effect”, the Activity (Stachybotrys chartarum) was “Active” and the Activity (Klebsiella pneumoniae [3]) was “Active”. The Activity (Bacillus subtilis) was “Active”, the MIC (Klebsiella pneumoniae [4]) was over 500 µM and the MIC (Pseudomonas aeruginosa [5]) was over 500 µM. For the same compound, the Activity (Escherichia coli [6]) was “Active”, the Activity (Clostridioides difficile) was “Active” and the Activity (Fusarium graminearum) was “Active”. The Activity (Aspergillus niger) was “Active”, the Activity (Salmonella enterica) was “Active” and the MIC (Vibrio alginolyticus) was 3.9 µM (≈ 1.52 µg/mL). For the same compound, the Activity (Pseudomonas aeruginosa [7]) was “Active”, the Activity (Escherichia coli [8]) was “Active” and the MIC (Cutibacterium acnes [9]) was 31.2 µM (≈ 12.2 µg/mL).

With O=C1/C(=C/c2ccccc2)Oc2cc(O)cc(O)c21 the Activity (Blautia producta) was “Active”, the Activity (Acinetobacter baumannii) was “Active” and the Activity (Cutibacterium acnes [1]) was “Active”. For the same compound, the MIC (Penicillium verrucosum) was over 500 µM, the Activity [2] was “Active” and the IC50 (IMR-90) was 250 µM. For the same compound, the Activity (IMR-90) was “Dose-dependent effect”, the Activity (Stachybotrys chartarum) was “Active” and the Activity (Klebsiella pneumoniae [3]) was “Active”. For the same compound, the Activity (Bacillus subtilis) was “Active”, the MIC (Klebsiella pneumoniae [4]) was over 500 µM and the MIC (Pseudomonas aeruginosa [5]) was over 500 µM. The Activity (Escherichia coli [6]) was “Active”, the selectivity ratio [10] was 32 and the Activity (Clostridioides difficile) was “Active”. The Activity (Fusarium graminearum) was “Active”, the Activity (Aspergillus niger) was “Active” and the Activity (Salmonella enterica) was “Active”. The MIC (Vibrio alginolyticus) was 31.2 µM (≈ 7.95 µg/mL), the Activity (Pseudomonas aeruginosa [7]) was “Active” and the Activity (Escherichia coli [8]) was “Active”. For the same compound, the MIC (Cutibacterium acnes [9]) was 31.2 µM (≈ 7.95 µg/mL).

For O=C1/C(=C/c2ccc(F)cc2)Oc2cc(O)cc(O)c21, the Activity (Blautia producta) was “Active”, the Activity (Acinetobacter baumannii) was “Active” and the Activity (Cutibacterium acnes [1]) was “Active”. For the same compound, the MIC (Penicillium verrucosum) was over 500 µM, the Activity [2] was “Active” and the IC50 (IMR-90) was 620 µM. For the same compound, the Activity (IMR-90) was “Dose-dependent effect”, the Activity (Stachybotrys chartarum) was “Active” and the Activity (Klebsiella pneumoniae [3]) was “Active”. The Activity (Bacillus subtilis) was “Active”, the MIC (Klebsiella pneumoniae [4]) was over 500 µM and the MIC (Pseudomonas aeruginosa [5]) was over 500 µM. For the same compound, the Activity (Escherichia coli [6]) was “Active”, the Activity (Clostridioides difficile) was “Active” and the Activity (Fusarium graminearum) was “Active”. The Activity (Aspergillus niger) was “Active”, the selectivity ratio [11] was 76 and the Activity (Salmonella enterica) was “Active”. For the same compound, the MIC (Vibrio alginolyticus) was 125 µM (≈ 34 µg/mL), the Activity (Pseudomonas aeruginosa [7]) was “Active” and the Activity (Escherichia coli [8]) was “Active”. It also gave an MIC (Cutibacterium acnes [9]) of 31.2 µM (≈ 8.51 µg/mL).
